Converted amounts (≈) assume the structure as drawn.
Key:
Format in all cases: functional
Proteus mirabilis = experiment: Antibacterial activity against Proteus mirabilis ATCC 29906 by Etest method in presence of 4 ug/ml NAB7073
Escherichia coli [1] = experiment: Antibacterial activity against Escherichia coli IH3080 by Etest method in presence of 4 ug/ml NAB7064
Serratia marcescens = experiment: Antibacterial activity against Serratia marcescens ATCC 8100 by Etest method in presence of 4 ug/ml NAB7072
Enterobacter cloacae [2] = experiment: Antibacterial activity against Enterobacter cloacae ATCC 23355 by Etest method
Method in brief: (§1)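 E-strip MIC on Mueller-Hinton agar without added peptide; inoculum per manufacturer, matching CLSI M2-A9.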

Acinetobacter baumannii [3] = experiment: (§2) Antibacterial activity against Acinetobacter baumannii ATCC 19606 by Etest method in presence of […] NAB739
Klebsiella pneumoniae [4] = experiment: Antibacterial activity against Klebsiella pneumoniae ATCC 13883 by Etest method in presence of 4 ug/ml NAB7061
Method in brief: (§3)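 MICs of the antibiotic taken from E-strips on Mueller-Hinton agar, run both with and without peptide. […] Inoculum was prepared per the strip manufacturer, matching CLSI M2-A9.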

Klebsiella oxytoca [5] = experiment: Antibacterial activity against Klebsiella oxytoca CCUG51683 by Etest method in presence of 4 ug/ml NAB7066
Citrobacter freundii = experiment: Antibacterial activity against Citrobacter freundii ATCC 8090 by Etest method in presence of 4 ug/ml NAB7069
Acinetobacter baumannii [6] = experiment: (§4) Antibacterial activity against Acinetobacter baumannii F264 by Etest method in presence of […] NAB739
Pseudomonas aeruginosa [7] = experiment: (§5) Antibacterial activity against Pseudomonas aeruginosa ATCC 27853by Etest method in presence of […] NAB739
Pseudomonas aeruginosa [8] = experiment: Antibacterial activity against Pseudomonas aeruginosa ATCC 27853 by Etest method in presence of 4 ug/ml NAB7075
Enterobacter cloacae [9] = experiment: Antibacterial activity against Enterobacter cloacae ATCC 23355 […] by Etest method in presence of 2 ug/ml NAB7062
Acinetobacter baumannii [10] = experiment: as §4; remark: listed apart in the source
Klebsiella pneumoniae [11] = experiment: Antibacterial activity against Klebsiella pneumoniae ATCC 13883 by Etest method; method in brief: as §3
Acinetobacter baumannii [12] = experiment: Antibacterial activity against Acinetobacter baumannii ATCC 19606 by Etest method
Pseudomonas aeruginosa [13] = experiment: Antibacterial activity against Pseudomonas aeruginosa ATCC 27853by Etest method in presence of 1 ug/ml NAB739; method in brief: as §3
Klebsiella oxytoca [14] = experiment: Antibacterial activity against Klebsiella oxytoca ATCC 13182 by Etest method in presence of 4 ug/ml NAB7065
Pseudomonas aeruginosa [15] = experiment: Antibacterial activity against Pseudomonas aeruginosa ATCC 27853by Etest method; method in brief: as §3
Acinetobacter baumannii [16] = experiment: Antibacterial activity against Acinetobacter baumannii by Etest method in presence of 4 ug/ml NAB7071
Escherichia coli [17] = experiment: Antibacterial activity against Escherichia coli ATCC […] by Etest method in presence of 1 ug/ml NAB7061
Klebsiella pneumoniae [18] = experiment: Antibacterial activity against Klebsiella pneumoniae CCUG45421 by Etest method in presence of 4 ug/ml NAB7063
Escherichia coli [19] = experiment: Antibacterial activity against Escherichia coli NCTC13353 by Etest method in presence of 4 ug/ml NAB7062
Escherichia coli [20] = experiment: Antibacterial activity against Escherichia coli IH3080 by Etest method; method in brief: as §1
Enterobacter cloacae [21] = experiment: Antibacterial activity against Enterobacter cloacae ATCC 23355 […] by Etest method in presence of 4 ug/ml NAB7064
Pseudomonas aeruginosa [22] = experiment: Antibacterial activity against Pseudomonas aeruginosa ATCC 27853by Etest method in presence of 0.5 ug/ml NAB739; method in brief: as §3
Klebsiella pneumoniae [23] = experiment: Antibacterial activity against Klebsiella pneumoniae ATCC 13883 by Etest method in presence of 1 ug/ml NAB7061; method in brief: as §3
Escherichia coli [24] = experiment: Antibacterial activity against Escherichia coli ATCC […] by Etest method in presence of 2 ug/ml NAB7062
Enterobacter cloacae [25] = experiment: Antibacterial activity against Enterobacter cloacae ATCC 23355 […] by Etest method in presence of NAB7061
Klebsiella pneumoniae [26] = experiment: Antibacterial activity against Klebsiella pneumoniae ATCC 13883 by Etest method in presence of NAB7061; method in brief: as §3
Proteus vulgaris = experiment: Antibacterial activity against Proteus vulgaris ATCC 13315 by Etest method in presence of 4 ug/ml NAB7074
Escherichia coli [27] = experiment: Antibacterial activity against Escherichia coli IH3080 by Etest method in presence of 1 ug/ml NAB7061
Escherichia coli [28] = experiment: Antibacterial activity against Escherichia coli IH3080 by Etest method in presence of 2 ug/ml NAB7062
Klebsiella pneumoniae [29] = experiment: Antibacterial activity against Klebsiella pneumoniae by Etest method in presence of 4 ug/ml NAB7064
Acinetobacter baumannii [30] = experiment: Antibacterial activity against Acinetobacter baumannii F264 by Etest method in presence of 0.5 ug/ml NAB739
Acinetobacter baumannii [31] = experiment: Antibacterial activity against Acinetobacter baumannii F264 by Etest method; method in brief: as §1
Acinetobacter baumannii [32] = experiment: Antibacterial activity against Acinetobacter baumannii ATCC 19606 by Etest method in presence of 1 ug/ml NAB739
Escherichia coli [33] = experiment: Antibacterial activity against Escherichia coli by Etest method in presence of 4 ug/ml NAB7061
Acinetobacter baumannii [34] = experiment: Antibacterial activity against Acinetobacter baumannii ATCC 19606 by Etest method in presence of 0.5 ug/ml NAB739
Enterobacter cloacae [35] = experiment: Antibacterial activity against Enterobacter cloacae by Etest method in presence of 4 ug/ml NAB7068
Acinetobacter baumannii [36] = experiment: Antibacterial activity against Acinetobacter baumannii ATCC 19606 by Etest method in presence of 4 ug/ml NAB7070
Pseudomonas aeruginosa [37] = experiment: Antibacterial activity against Pseudomonas aeruginosa ATCC 27853by Etest method in presence of 2 ug/ml NAB739
Escherichia coli [38] = experiment: Antibacterial activity against Escherichia coli ATCC 25992 by Etest method; method in brief: as §1
Enterobacter cloacae [39] = experiment: Antibacterial activity against Enterobacter cloacae CCUG52947 by Etest method in presence of 4 ug/ml NAB7067
Enterobacter cloacae [40] = experiment: Antibacterial activity against Enterobacter cloacae ATCC 23355 […] by Etest method in presence of 1 ug/ml NAB7061
Escherichia coli [41] = experiment: Antibacterial activity against Escherichia coli IH3080 by Etest method in presence of NAB7061
Acinetobacter baumannii [42] = experiment: Antibacterial activity against Acinetobacter baumannii F264 by Etest method in presence of 1 ug/ml NAB739
Pseudomonas aeruginosa [43] = experiment: as §5; remark: listed apart in the source
Klebsiella pneumoniae [44] = experiment: Antibacterial activity against Klebsiella pneumoniae ATCC 13883 by Etest method in presence of 2 ug/ml NAB7061; method in brief: as §3
Escherichia coli [45] = experiment: Antibacterial activity against Escherichia coli ATCC […] by Etest method in presence of 4 ug/ml NAB7064
Acinetobacter baumannii [46] = experiment: as §2; remark: listed apart in the source
Escherichia coli [47] = experiment: Ratio of the MIC for Escherichia coli IH3080 in the absence of NAB7061 to MIC for Escherichia coli IH3080 in the presence of 4 ug/ml of NAB7061
Klebsiella pneumoniae [48] = experiment: Ratio of the MIC for Klebsiella pneumoniae ATCC 13883 in the absence of NAB7061 to MIC for Klebsiella pneumoniae ATCC 13883 in the presence of 4 ug/ml of NAB7061
Escherichia coli [49] = experiment: Ratio of the MIC for Escherichia coli ATCC 25992 in the absence of NAB7061 to MIC for Escherichia coli ATCC 25992 in the presence of 4 ug/ml of NAB7061
Enterobacter cloacae [50] = experiment: Ratio of the MIC for Enterobacter cloacae ATCC 23355 in the absence of NAB7061 to MIC for Enterobacter cloacae ATCC 23355 […] in the presence of 4 ug/ml of NAB7061
Escherichia coli [51] = experiment: Antibacterial activity against Escherichia coli ATCC […] by Etest method in presence of NAB7061

Compound `CC[C@H]1OC(=O)[C@H](C)[C@@H](O[C@H]2C[C@@](C)(OC)[C@@H](O)[C@H](C)O2)[C@H](C)[C@@H](O[C@@H]2O[C@H](C)C[C@H](N(C)C)[C@H]2O)[C@](C)(OC)C[C@@H](C)C(=O)[C@H](C)[C@@H](O)[C@]1(C)O` [CLARITHROMYCIN] has an MIC (Proteus mirabilis) of 24 µg/mL, an MIC (Escherichia coli [1]) of 0.047 µg/mL and an MIC (Serratia marcescens) of 96 µg/mL. For the same compound, the MIC (Enterobacter cloacae [2]) was 64 µg/mL (≈ 85.6 µM), the MIC (Acinetobacter baumannii [3]) was 1 µg/mL and the MIC (Klebsiella pneumoniae [4]) was 0.19 µg/mL. For the same compound, the MIC (Klebsiella oxytoca [5]) was 0.19 µg/mL, the MIC (Citrobacter freundii) was 0.125 µg/mL and the MIC (Acinetobacter baumannii [6]) was 1.5 µg/mL. For the same compound, the MIC (Pseudomonas aeruginosa [7]) was 32 µg/mL, the MIC (Pseudomonas aeruginosa [8]) was 32 µg/mL and the MIC (Enterobacter cloacae [9]) was 1.5 µg/mL. For the same compound, the MIC (Acinetobacter baumannii [10]) was 2 µg/mL, the MIC (Klebsiella pneumoniae [11]) was 12 µg/mL (≈ 16 µM) and the MIC (Acinetobacter baumannii [12]) was 8 µg/mL (≈ 10.7 µM). The MIC (Pseudomonas aeruginosa [13]) was 12 µg/mL, the MIC (Klebsiella oxytoca [14]) was 0.25 µg/mL and the MIC (Pseudomonas aeruginosa [15]) was 48 µg/mL (≈ 64.2 µM). For the same compound, the MIC (Acinetobacter baumannii [16]) was 0.25 µg/mL, the MIC (Escherichia coli [17]) was 0.5 µg/mL and the MIC (Klebsiella pneumoniae [18]) was 24 µg/mL. The MIC (Escherichia coli [19]) was 1 µg/mL, the MIC (Escherichia coli [20]) was 12 µg/mL (≈ 16 µM) and the MIC (Enterobacter cloacae [21]) was 0.25 µg/mL. The MIC (Pseudomonas aeruginosa [22]) was 16 µg/mL, the MIC (Klebsiella pneumoniae [23]) was 2 µg/mL and the MIC (Escherichia coli [24]) was 0.19 µg/mL. The MIC (Enterobacter cloacae [25]) was 0.273 µg/mL, the MIC (Klebsiella pneumoniae [26]) was no more than 0.141 µg/mL and the MIC (Proteus vulgaris) was 24 µg/mL. It also gave an MIC (Escherichia coli [27]) of 0.5 µg/mL, an MIC (Escherichia coli [28]) of 0.25 µg/mL and an MIC (Klebsiella pneumoniae [29]) of 0.25 µg/mL. It also gave an MIC (Acinetobacter baumannii [30]) of 0.5 µg/mL, an MIC (Acinetobacter baumannii [31]) of 6 µg/mL (≈ 8.02 µM) and an MIC (Acinetobacter baumannii [32]) of 0.094 µg/mL. The MIC (Escherichia coli [33]) was 0.032 µg/mL, the MIC (Acinetobacter baumannii [34]) was 0.5 µg/mL and the MIC (Enterobacter cloacae [35]) was 0.047 µg/mL. The MIC (Acinetobacter baumannii [36]) was 0.5 µg/mL, the MIC (Pseudomonas aeruginosa [37]) was 3 µg/mL and the MIC (Escherichia coli [38]) was 16 µg/mL (≈ 21.4 µM). It also gave an MIC (Enterobacter cloacae [39]) of 0.38 µg/mL, an MIC (Enterobacter cloacae [40]) of 32 µg/mL and an MIC (Escherichia coli [41]) of 0.105 µg/mL. For the same compound, the MIC (Acinetobacter baumannii [42]) was 0.125 µg/mL, the MIC (Pseudomonas aeruginosa [43]) was 32 µg/mL and the MIC (Klebsiella pneumoniae [44]) was 1 µg/mL. It also gave an MIC (Escherichia coli [45]) of 0.094 µg/mL and an MIC (Acinetobacter baumannii [46]) of 1.5 µg/mL.

`CC[C@H]1OC(=O)[C@H](C)[C@@H](O[C@H]2C[C@@](C)(OC)[C@@H](O)[C@H](C)O2)[C@H](C)[C@@H](O[C@@H]2O[C@H](C)C[C@H](N(C)C)[C@H]2O)[C@](C)(O)C[C@@H](C)CN(C)[C@H](C)[C@@H](O)[C@]1(C)O` [AZITHROMYCIN] showed an MIC (Escherichia coli [1]) of 0.064 µg/mL, an MIC (Enterobacter cloacae [2]) of 6 µg/mL (≈ 8.01 µM) and an MIC (Klebsiella pneumoniae [4]) of 0.047 µg/mL. The Ratio (Escherichia coli [47]) was 31, the MIC (Enterobacter cloacae [9]) was 1.5 µg/mL and the MIC (Klebsiella pneumoniae [11]) was 2 µg/mL (≈ 2.67 µM). It also gave an MIC (Escherichia coli [17]) of 0.5 µg/mL, an MIC (Escherichia coli [20]) of 2 µg/mL (≈ 2.67 µM) and an MIC (Enterobacter cloacae [21]) of 0.19 µg/mL. It also gave an MIC (Klebsiella pneumoniae [23]) of 0.19 µg/mL, an MIC (Escherichia coli [24]) of 0.19 µg/mL and an MIC (Enterobacter cloacae [25]) of 0.438 µg/mL. The MIC (Klebsiella pneumoniae [26]) was no more than 0.126 µg/mL, the MIC (Escherichia coli [27]) was 0.75 µg/mL and the MIC (Escherichia coli [28]) was 0.19 µg/mL. For the same compound, the Ratio (Klebsiella pneumoniae [48]) was 31, the Ratio (Escherichia coli [49]) was 24 and the MIC (Escherichia coli [38]) was 3 µg/mL (≈ 4.01 µM). For the same compound, the MIC (Enterobacter cloacae [40]) was 4 µg/mL, the MIC (Escherichia coli [41]) was 0.173 µg/mL and the Ratio (Enterobacter cloacae [50]) was 32. For the same compound, the MIC (Klebsiella pneumoniae [44]) was 0.19 µg/mL, the “fractional inhibitory concentration index (FICI)” value (Escherichia coli [51]) was 0.157 and the MIC (Escherichia coli [45]) was 0.094 µg/mL.

— ChEMBL document CHEMBL1671867, “Novel polymyxin derivatives carrying only three positive charges are effective antibacterial agents” (Antimicrob Agents Chemother, 2008)
